Assay type in all cases: functional
Test [1] relates to Pseudomonas aeruginosa. In words: Potentiation of minocycline-induced bactericidal activity in Pseudomonas aeruginosa PAO1 at 0.5 times MIC incubated for 24 hrs in presence of 4 ug/ml minocycline by time kill curve assay relative to control. In outline: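 Time-kill. An overnight PAO1 culture was adjusted to 0.5 McFarland in saline and diluted 1:50 in LB. Cells were exposed to the adjuvant at ½× MIC plus fixed minocycline for 24 h at 37 °C. Aliquots taken at intervals were serially diluted in PBS and plated on LB agar; colonies were counted after 20 h at 37 °C. Controls were untreated cells and colistin at 4× MIC.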

The subject of test [2] is Pseudomonas aeruginosa. In words: Potentiation of rifampicin-induced antimicrobial activity against MDR/XDR Pseudomonas aeruginosa isolate 100036 harboring GyrA Thr83Ile mutant assessed as rifampicin MIC50 incubated for 18 hrs by broth microdilution method (reference value: 8 microg/ml). The conditions noted are these: isolate 100036, 18 h. On the technique in general: In broth dilution the organism is exposed to a series of concentrations in liquid medium.

The next test concerns Escherichia coli. Kind of test: Potentiation of minocycline-induced antibacterial activity against Escherichia coli 107115 assessed as fold reduction in minocycline MIC at 4.1 uM incubated for 18 hrs by broth dilution method. In outline:
(§1)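 Antibiotic MIC determined by CLSI broth microdilution (MHB, 5 × 10^5 CFU/mL, 18 h, 37 °C), once alone and once with a fixed concentration of the adjuvant. Potentiation is the ratio of the antibiotic MIC alone to its MIC in the presence of the adjuvant.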

Test [3] has as its system Klebsiella pneumoniae. In words: Potentiation of rifampicin-induced antibacterial activity against Klebsiella pneumoniae 113254 assessed as fold reduction in rifampicin MIC at 4.1 uM incubated for 18 hrs by broth dilution method. The method in brief: as §1
The subject of test [4] is Klebsiella pneumoniae. Kind of test: Potentiation of rifampicin-induced antibacterial activity against Klebsiella pneumoniae 116381 assessed as fold reduction in rifampicin MIC at 4.1 uM incubated for 18 hrs by broth dilution method. In outline: as §1
Test [5] has as its system Pseudomonas aeruginosa. In words: Potentiation of ciprofloxacin-induced antibacterial activity against MDR/XDR Pseudomonas aeruginosa isolate 100036 harboring GyrA T83I mutant assessed as fold reduction in ciprofloxacin MIC at 9 uM incubated for 18 hrs by broth microdilution method.

Where only a bound is given, the exact number is not on record here.

As a reminder, the MIC50 is the lowest concentration that inhibits either 50% of growth or 50% of the strains tested, depending on the study. For the compound `COc1c(N2C[C@@H]3CCCN(CCCCCCCCCCCCO[C@@H]4[C@@H](O)[C@H](N)C[C@H](N)[C@H]4O[C@H]4O[C@H](CN)[C@@H](O)C[C@H]4N)[C@@H]3C2)c(F)cc2c(=O)c(C(=O)O)cn(C3CC3)c12.Cl.Cl.Cl.Cl.Cl`, in the test on Pseudomonas aeruginosa [1], the Activity was 100%. For the same compound, the MIC50 with Pseudomonas aeruginosa [2] was 0.06 mg/L.
In the case of `Cl.Cl.Cl.Cl.Cl.NC[C@H]1O[C@H](O[C@H]2[C@H](OCCCCCCCCCCCCN3CCN(c4cc5c(cc4F)c(=O)c(C(=O)O)cn5C4CC4)CC3)[C@@H](O)[C@H](N)C[C@@H]2N)[C@H](N)C[C@@H]1O`, the results for the “fold change (FC)” value with Escherichia coli, in the test on Klebsiella pneumoniae [3] and with Klebsiella pneumoniae [4] were 16, 64 and “>=128”, respectively.
For the compound `Cl.Cl.Cl.Cl.Cl.Cl.NC[C@H]1O[C@H](O[C@H]2[C@H](OCCCCCCCCCCN3CCN(Cc4cccc5ccccc45)CC3)[C@@H](O)[C@H](N)C[C@@H]2N)[C@H](N)C[C@@H]1O`, in the test with Pseudomonas aeruginosa [5], the “fold change (FC)” value was determined as 8.
